Only some compounds are listed: those with a hit (about 1.9% of all), similar ones and a draw of the others.
Lipid droplet = modulators of hepatic lipid droplet formation. AML12 mouse hepatocytes, oleate lipid droplets, BODIPY imaging. inhibition, % at 6.5 µM. 240,000 tested, 0.4% active;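 active = lipid droplet intensity inhibited by at least 50%, with more than 500 cells counted; inconclusive = wells with under 300 cells, treated as cytotoxic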
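Material: mouse AML12 hepatocyte cell line, fixed after treatment; Timing: compound with oleate, overnight; Technique: high-content imaging of BODIPY-stained droplets and DAPI nuclei; Probe or stimulus: oleate, 100 µM final; Dosing: compound at 6.5 µM only.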
Jurkat NFkB inh = lowers PMA/ionomycin-induced NF-kB signal in Jurkat cells; PMA/ionomycin-induced NF-kB luciferase reporter, luminescence; inhibition, % at 4 µM; 330,000 tested, 0.53% active; AID 435003; in the data active = inhibition above about 50%
TAG inh = inhibitors of triacylglycerol accumulation; H9c2 cells, Nile Red lipid (TAG) fluorescence; cells loaded with 200 µM oleic acid; inhibition, % at 12.5 µM; 230,000 tested, 0.66% active; AID 651582;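 active = pattern-corrected inhibition of lipid staining of at least 50% with the nuclear-stain viability signal not falling by more than 50%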;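 also: 0% = DMSO wells and 100% = triacsin C control wells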
697 NFkB inh = lowers PMA/ionomycin-induced NF-kB signal in 697 B cells; 697 B-cell NF-kB luciferase reporter, 16 h; AID 435022; inhibition, % at 4 µM; 330,000 tested, 0.33% active; in the data active = inhibition above about 35%
APP 5UTR inh = APP translation inhibition; SH-SY5Y APP 5'UTR-luciferase reporter, luminescence; inhibition, % at 2 µM; 190,000 tested, 0.82% active;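 active = inhibition above a set limit, derived from the sample mean plus 3 SD, cut at about 45% in these data; inconclusive = one replicate passes the limit while the other fails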
aSyn UTR inh = MLPCN primary screen, SNCA 5' untranslated region; alpha-synuclein 5'UTR reporter, inhibitor activity; inhibition, % (tested at 7.5 µM); 300,000 tested, 0.82% active; in the data active = inhibition above about 60%; inconclusive = no clear call, values can overlap the other calls;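 also: H4 neuroglioblastoma cells stably carrying SNCA 5'UTR luciferase fusion; 0% = DMSO wells and 100% = positive control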
Lipid drop inh = confirmation of inhibitors of hepatic lipid droplet formation | AID 463183 | 870 tested, 65% active | inhibition, % at 5.2 µM | AML12 mouse hepatocytes, BODIPY lipid droplet imaging; droplets induced with 100 µM oleic acid | shares compounds with Lipid droplet;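 active = inhibition of lipid droplet metric at least 50%, with more than 300 cells in each of four replicates; inconclusive = wells under 300 cells, flagged as toxic or low count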;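 also: plate controls were DMSO with oleic acid for no effect and 5 µM Triacsin-C for full effect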
AML12 tox img = counter-screen for cytotoxicity in AML12 mouse hepatocytes; shares compounds with Lipid droplet; DAPI nuclear morphology cytotoxicity imaging; stronger effect = higher value; cells fed 100 µM oleate overnight; z-score at 5 µM; 870 tested, 3% active; AID 463200; in the data active = z-score above about 6.3;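 also: compound exposure lasted overnight at 37 °C before fixation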
AML12 tox conf = AML12 hepatocyte cytotoxicity, confirmed; shares compounds with Lipid droplet; 530 tested, under 10 active; cytotoxicity, % at 50 µM; AID 463219; AML12 mouse hepatocyte viability, ATP luminescence; cells loaded with 100 µM oleic acid;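 active = cytotoxicity above 50% in each of four replicates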;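 also: compound exposure lasted overnight at 37 °C before the ATP read; 0% = DMSO-treated cells and 100% = wells with no cells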
An asterisk follows results filed as active; ? = inconclusive; / = no result given.

SMILES	Lipid droplet	Jurkat NFkB inh	TAG inh	697 NFkB inh	APP 5UTR inh	aSyn UTR inh	Lipid drop inh	AML12 tox img	AML12 tox conf
COC(=O)[C@]1(Cc2ccccc2)N[C@H](c2ccc(-c3ccc4c(c3)OCO4)cc2)[C@@H]2C(=O)N(C)C(=O)[C@@H]21	/	7	/	3	/	-7	/	/	/
COc1ccc2nc(N=Nc3ccc(O)c4ccccc34)sc2c1	71*	25	/	16	74*	59	105*	5.5	/
Cc1c(Cl)sn(-c2ccc(Cl)cc2)c1=O	59*	43	106	8	92*	/	-13	11*	/
CCCCOc1ccc(C(C)NC(=O)CCS(=O)(=O)Cc2ccc(C)cc2)cc1 (stereo unspecified)	52*	13	29	11	-19	23	103*	-0.15	/
COc1ccc(C2=NNC(=O)CC2)cc1	-18	2	-2	1	-5	7	/	/	/
Cc1ccc(S(=O)(=O)N2CCN(C(=O)COC(=O)COc3ccccc3C(C)C)CC2)c(C)c1	/	/	-2	/	/	/	/	/	/
O=C(Cn1nc(-c2cccc(Cl)c2)ccc1=O)Nc1ccc(C(=O)NC2CC2)cc1	52*	11	14	-5	5	16	87*	0.0057	13
Cc1cc(C(=O)OCC(=O)Nc2nc(-c3ccccc3)cs2)c(C)o1	/	-8	28	2	-1	-4	/	/	/
COc1ccc(CCNC(=O)CC(c2ccccc2)c2cc(C)ccc2O)cc1OC (stereo unspecified)	53*	-18	/	20	/	11	30	0.95	/
CC1=C/C(=N\Nc2ccccc2[N+](=O)[O-])CC(C)(C)C1	77*	-6	/	-10	-10	6	115*	-0.27	/
Cc1ccc(NC(=O)c2ccc([N+](=O)[O-])o2)c(C)c1	-17	13	91	17	-7	-74	/	/	/
COC(=O)CNC(=O)Cc1c(C)n(C(=O)c2ccc(Cl)cc2)c2ccc(OC)cc12	-7	4	10	-20	/	17	/	/	/
O=C(Nc1ccc(Br)cc1)c1cccc(OC(=S)N2CCOCC2)c1	54*	-1	/	-16	/	-8	89*	0.81	20
CCOc1ccc(C(=O)OCC(=O)Nc2cc(C)on2)cc1OCC	80*	1	/	20	-9	28	106*	-0.18	11
COc1ccc(C(=O)NC2CCCc3c2cnn3-c2cccc(C)c2C)o1 (stereo unspecified)	50*	0	/	-230	/	21	88*	-0.19	7
C=CCN1C(=O)c2ccccc2Sc2ccc(C(=O)NCC(OC)OC)cc21	55*	-1	/	-11	/	17	34	-0.91	/
Nc1nc(Nc2ccccc2)nc2ccccc12	/	-112	11	-145	-155	-82	/	/	/
COc1ccccc1NC(=O)CSc1nnc(CCC(=O)Nc2ccccc2F)n1C	1	5	-1	5	/	9	/	/	/
CCOc1ccc(CCNC(=O)C2CCN(S(=O)(=O)N3CCC(C)CC3)CC2)cc1OCC	40	8	/	1	-2	23	/	/	/
Cc1c(S(=O)(=O)c2ccccn2)c(N)n(Cc2ccccc2)c1C	61*	-5	-12	-4	/	-14	8	-0.61	/
Oc1ccc(/C=N/Nc2nc(-c3cccnc3)nc3ccccc23)c(O)c1	-3	10	30	-18	/	-46	/	/	/
CC(NC(=O)[C@@H](C)NC(=O)[C@@H]1Cc2ccccc2CN1C(=O)OC(C)(C)C)c1ccccc1 (stereo partly specified)	68*	-16	/	2	/	1	76*	-0.24	13
CCOc1ccc(C2=NNC(c3cccs3)=Nc3ccc(OC)cc32)cc1OCC	55*	7	33	7	-11	29	71*	0.57	20
COc1cc(CNC(=O)c2cccc(COc3ccc(Cl)cc3)c2)cc(OC)c1	57*	-21	/	-97	-139	-77	92*	-0.29	-3
CC1CCCCN1Cc1c(O)ccc2c(=O)c(-c3ccccc3)coc12 (stereo unspecified)	87*	-7	/	-25	/	-21	-35	1	/
SMILES	Lipid droplet	Jurkat NFkB inh	TAG inh	697 NFkB inh	APP 5UTR inh	aSyn UTR inh	Lipid drop inh	AML12 tox img	AML12 tox conf
Cc1ccc(C)c(-c2nnc(OCC(=O)Nc3cc(C)on3)c3ccccc23)c1	0	-10	19	1	11	19	/	/	/
COc1ccc(C(C)=O)cc1COc1ccccc1[N+](=O)[O-]	5	22	-7	7	20	20	/	/	/
CCC1(c2ccccc2)NC(=O)N(CC(=O)N(C)Cc2c(F)cccc2Cl)C1=O (stereo unspecified)	81*	7	/	8	/	10	99*	0.2	14
COc1ccc(S(=O)(=O)N2CCOCC2)cc1NC(=O)c1ccccc1C	51*	-4	15	-4	/	13	-13	-0.58	/
COc1cc(NC(=O)c2ccco2)c(OC)cc1NC(=O)CCC(=O)Nc1cc(C)cc(C)c1	97*	-1	/	-7	-4	1	107*	-0.15	56*
Cc1cc(C)n2c(=O)c3ccc(Cl)cc3nc2c1C#N	2	-11	7	0	4	-23	/	/	/
CCOc1ccc(NS(=O)(=O)c2ccc(C(=O)N3CCC3)cc2)cc1	71*	8	14	-24	/	-6	99*	-0.56	14
O=C(Nn1c(COc2ccccc2)nc2ccccc2c1=O)C(Cl)(Cl)Cl	3	-13	/	-19	/	-5	/	/	/
Cc1cccc(N(C)c2ncnc3onc(-c4ccc(F)cc4)c23)c1C	-40	15	12	2	/	40	/	/	/
CCCCN(CCCNC(=O)Cn1nc(CC)n2c(cc3sc(C)cc32)c1=O)Cc1ccccc1	69*	17	/	-24	/	35	89*	-0.5	15
Cc1cccc(NS(=O)(=O)c2ccccc2)n1	/	6	/	-16	-1	10	/	/	/
CC(C)(C)S(=O)(=O)N1C[C@H]2CC/C=C\C/C(c3ccccc3)=C\2[C@@H]1CCO	/	/	-11	/	/	/	/	/	/
COc1ccc(CN(C)C(=O)CNC(=O)Cc2cccc3ccccc23)c(OC)c1OC	53*	10	33	-8	/	18	82*	-0.31	16
CCC(C(=O)NCc1ccc(C)o1)n1nc(C)c2c(C)n(-c3ccccc3)nc2c1=O (stereo unspecified)	24	11	/	-18	/	-16	/	/	/
COc1ccc(CNC(=O)CN2C(=O)NC(C)(c3cccc4ccccc34)C2=O)cc1OC (stereo unspecified)	78*	5	/	-8	/	30	105*	-0.25	14
COc1cccc(NC(=O)N2CCCC2C(=O)Nc2ccc3c(c2)OCO3)c1 (stereo unspecified)	22	11	14	1	-8	8	/	/	/
COc1ccc(Nc2nc(OC)nc(N3CCOCC3)n2)cc1	0	-6	6	11	-6	-1	/	/	/

Assay outcomes deposited in PubChem by several laboratories.
